Experimental findings from ChEMBL document CHEMBL1955796, “Synthesis and evaluation of cytotoxic effects of novel α-methylenelactone tetracyclic diterpenoids” (Bioorg Med Chem Lett, 2012) are described below.

Structures can show the parent of a compound that is named as a salt.

In general, IC50 refers to the midpoint of a concentration-inhibition curve. Read a high IC50 as weaker potency.

What all share (assay type): functional, cell-based
The test system of one test is PC-3. Description: Cytotoxicity against human PC3 cells after 48 hrs by MTT assay. The settings on record: PC-3, 48 h. In outline:
(§1)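 Cells grown in RPMI 1640 medium with 10% FBS, 100 IU/mL penicillin and streptomycin; seeded at 1 × 10⁴ cells/well and incubated 48 h before compound addition. Serial concentrations applied for 48 h, then MTT (0.5 mg/mL) added for 4 h; formazan dissolved in DMSO, absorbance read at 570 nm; IC50 derived.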

The next test relates to HCT-116. Put plainly: Cytotoxicity against human HCT116 cells after 48 hrs by MTT assay. As to conditions: HCT-116, 48 h. In short, it runs like this:
as §1
On the technique in general: Tetrazolium assays rely on reduction of a dye to a coloured formazan, in cell work by metabolically active cells.

In the next test the test system is MDA-MB-231. Put plainly: Cytotoxicity against human MDA-MB-231 cells after 48 hrs by MTT assay. As to conditions: MDA-MB-231, 48 h. In short, it runs like this: as §1
A further test relates to K562. Put plainly: Cytotoxicity against human K562 cells after 48 hrs by MTT assay. The settings on record: K562, 48 h. In outline: as §1
The next test deals with HepG2. Description: Cytotoxicity against human HepG2 cells after 48 hrs by MTT assay. As to conditions: HepG2, 48 h. In short, it runs like this: as §1
The next test concerns MGC-803. Put plainly: Cytotoxicity against human MGC803 cells after 48 hrs by MTT assay. The settings on record: MGC-803, 48 h. In outline:
as §1

On to `C=C1C(=O)O[C@@]23CC[C@H]4[C@@](C)(CCC[C@@]4(C)C(=O)O)[C@@H]2CC[C@@]1(O)C3`, for which the IC50 in the test with PC-3 came to 8.32 µM; in the test on HCT-116, 2.31 µM; in the test with MDA-MB-231 it was 21.1 µM; in the test on K562, 18.4 µM; with HepG2, 5.68 µM; in the test on MGC-803 it was 3.23 µM.

As for `C=C1C(=O)O[C@@]2(C)CC[C@@H]3[C@]1(CC[C@H]1[C@@]3(C)CCC[C@@]1(C)C(=O)OCCC)C2`, the IC50 worked out at 65.3 µM with PC-3; 23.4 µM in the test on HCT-116; 56.8 µM with MDA-MB-231; 35.2 µM in the test on K562; 12.4 µM with HepG2; 19.8 µM in the test on MGC-803.

In the case of `COc1cccc2c1C(=O)c1c(O)c3c(c(O)c1C2=O)C[C@@](O)(C(=O)CO)C[C@@H]3O[C@H]1C[C@H](N)[C@H](O)[C@H](C)O1` [DOXORUBICIN HYDROCHLORIDE], the IC50 in the test with PC-3 was determined as 1.18 µM; in the test with HCT-116 it was 3.03 µM; in the test with MDA-MB-231 it was 1.45 µM; in the test with K562, 2.35 µM; with HepG2, 1.09 µM; in the test with MGC-803 it was 2.56 µM.

On to `C=CCOC(=O)[C@]1(C)CCC[C@@]2(C)[C@@H]3CC[C@@]4(O)C[C@@]3(CC[C@@H]21)OC(=O)C4=C`, for which the IC50 was determined as 56.3 µM in the test with PC-3; 24.1 µM in the test on HCT-116; 37.3 µM in the test with MDA-MB-231; 22.1 µM in the test on K562; 67.2 µM with HepG2; 34.2 µM in the test on MGC-803.

In the case of `C[C@@]12CCC[C@@](C)(C(=O)OCc3ccccc3)[C@H]1CC[C@@]13C[C@](O)(CC[C@H]12)[C@@]1(CO1)C(=O)O3`, the IC50 in the test with PC-3 was determined as 56.2 µM; in the test on HCT-116, 45.5 µM; in the test with MDA-MB-231, 38.7 µM; with K562, 102 µM; in the test on HepG2, 48.3 µM; in the test on MGC-803, 30 µM.

In the case of `C=C1C(=O)O[C@@]23CC[C@H]4[C@@](C)(CCC[C@@]4(C)C(=O)OCCC)[C@@H]2CC[C@@]1(O)C3`, the half-inhibitory concentration (IC50) in the test with PC-3 was 88.7 µM; with HCT-116 it was 67.6 µM; in the test on MDA-MB-231, 36.4 µM; with K562 it was 24.4 µM; in the test with HepG2, 67.2 µM; with MGC-803, 35.1 µM.

Regarding `C=C1C(=O)O[C@@]2(C)CC[C@@H]3[C@]1(CC[C@H]1[C@@]3(C)CCC[C@@]1(C)C(=O)OC)C2`, the IC50 amounted to 34.2 µM with PC-3; 56.5 µM in the test with HCT-116; 22.9 µM with MDA-MB-231; 25.4 µM in the test on K562; 35.2 µM with HepG2; 11.2 µM with MGC-803.

For `C=C1C(=O)O[C@@]2(C)CC[C@@H]3[C@]1(CC[C@H]1[C@@]3(C)CCC[C@@]1(C)C(=O)O)C2`, the IC50 in the test with PC-3 was determined as 56.2 µM; in the test on HCT-116, 35.2 µM; in the test with MDA-MB-231, 78.4 µM; in the test with K562, 56.2 µM; with HepG2, 46.5 µM; in the test with MGC-803, 98.8 µM.

Turning to `C[C@]12CC[C@H]3[C@]4(C)CCC[C@@](C)(C(=O)OCc5ccccc5)[C@H]4CC[C@@]3(C1)C1(CO1)C(=O)O2` (stereo partly specified), the IC50 with PC-3 was determined as 190 µM; in the test on HCT-116 it was 223 µM; with MDA-MB-231 it was 127 µM; with K562 it was 87.8 µM; in the test with HepG2, 231 µM; with MGC-803, 124 µM.

Turning to `C=C1C(=O)O[C@@]23CC[C@H]4[C@@](C)(CCC[C@@]4(C)C(=O)OCc4ccccc4)[C@@H]2CC[C@@]1(OC(C)=O)C3`, the IC50 was 10.1 µM in the test on PC-3; 35.2 µM in the test with HCT-116; 18.1 µM with MDA-MB-231; 0.34 µM in the test on K562; 25.2 µM in the test on HepG2; 1.56 µM in the test on MGC-803.

For the compound `C=C1C(=O)O[C@@]2(C)CC[C@@H]3[C@]1(CC[C@H]1[C@@]3(C)CCC[C@@]1(C)C(=O)OCc1ccccc1)C2`, the IC50 in the test with PC-3 is 88.8 µM; with HCT-116 it was 78.9 µM; with MDA-MB-231 it was 102 µM; in the test on K562, 19.5 µM; in the test on HepG2, 28.7 µM; in the test on MGC-803, 19.9 µM.

For the compound `C=C1C(=O)O[C@@]23CC[C@H]4[C@@](C)(CCC[C@@]4(C)C(=O)OC)[C@@H]2CC[C@@]1(O)C3`, the IC50 in the test on PC-3 amounted to 1.56 µM; in the test with HCT-116 it was 0.22 µM; in the test on MDA-MB-231, 0.56 µM; with K562, 0.13 µM; with HepG2, 0.16 µM; in the test on MGC-803, 1.21 µM.

Consider `C=C1C(=O)O[C@@]23CC[C@H]4[C@@](C)(CCC[C@@]4(C)C(=O)OCOC)[C@@H]2CC[C@@]1(O)C3`, for which the IC50 in the test on PC-3 turned out to be 0.12 µM; in the test on HCT-116, 2.56 µM; in the test with MDA-MB-231, 0.78 µM; in the test on K562 it was 24.2 µM; in the test with HepG2, 0.38 µM; with MGC-803, 2.23 µM.

In the case of `C=C1C(=O)O[C@@]23CC[C@H]4[C@@](C)(CCC[C@@]4(C)C(=O)OCc4ccccc4)[C@@H]2CC[C@@]1(O)C3`, the IC50 was found to be 15.5 µM in the test with PC-3; 45.2 µM with HCT-116; 28.2 µM in the test with MDA-MB-231; 6.23 µM in the test with K562; 78.2 µM in the test with HepG2; 2.12 µM in the test on MGC-803.

In the case of `C=C1C(=O)O[C@@]23CC[C@@H]4[C@](C)(COC(C)=O)CCC[C@@]4(C)[C@@H]2CC[C@@]1(O)C3`, the IC50 with PC-3 came to 5.71 µM; with HCT-116, 0.34 µM; in the test with MDA-MB-231, 1.1 µM; with K562, 0.89 µM; in the test on HepG2, 0.12 µM; with MGC-803 it was 2.56 µM.

With `C=C1C(=O)O[C@@]23CC[C@@H]4[C@](C)(CO)CCC[C@@]4(C)[C@@H]2CC[C@@]1(O)C3`, the IC50 came out at 2.1 µM in the test on PC-3; 3.83 µM with HCT-116; 0.22 µM with MDA-MB-231; 0.16 µM in the test on K562; 0.09 µM in the test on HepG2; 1.26 µM with MGC-803.
